{
  "source": "ChEMBL document CHEMBL1142626",
  "about": "“Insecticidal and mutagenic evaluation of two annonaceous acetogenins” (J Nat Prod, 2000)",
  "key": {"[1]": {"system": "Spodoptera littoralis", "assay": "Antifeedant effect against Spodoptera littoralis L6 larvae assessed as relative growth rate at 10 ug, po after 72 hrs", "type": "functional", "summary_of_the_method": "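Preweighed, newly emerged S. littoralis L6 larvae (20 per experiment) were orally cannulated with 10 µg in 2 µL DMSO; controls got solvent alone. Relative consumption and growth rates were calculated at 72 h on a dry-weight basis. Log-transformed weights were analysed by ANOVA with LSD tests.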"}, "[2]": {"system": "Salmonella typhimurium", "assay": "Mutagenic activity in Salmonella Typhimurium TA102 assessed as number of revertants at 50 ug/plate in presence of Wistar rat S9 liver homogenate", "type": "toxicity, organism-based, Liver S9 fraction", "conditions": "salmonella enterica subsp. enterica serovar typhimurium", "summary_of_the_method": "(§1)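 Salmonella/microsome plate test, with or without S9 from livers of male Wistar rats (~200 g). Strain markers and spontaneous revertant counts were routinely verified. Revertants are reported as mean ± standard error of triplicate plates. Strain-specific positive controls were used, with 2-aminoanthracene for all strains when S9 was present.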"}, "[3]": {"system": "Salmonella typhimurium", "assay": "Mutagenic activity in Salmonella Typhimurium TA98 assessed as number of revertants at 10 ug/plate in presence of Wistar rat S9 liver homogenate", "type": "toxicity, organism-based, Liver S9 fraction", "conditions": "salmonella enterica subsp. enterica serovar typhimurium", "summary_of_the_method": "as §1"}, "[4]": {"system": "Salmonella typhimurium", "assay": "Mutagenic activity in Salmonella Typhimurium TA102 assessed as number of revertants at 0.1 ug/plate in absence of Wistar rat S9 liver homogenate", "type": "toxicity, organism-based", "conditions": "salmonella enterica subsp. enterica serovar typhimurium", "summary_of_the_method": "as §1"}, "[5]": {"system": "Salmonella typhimurium", "assay": "Mutagenic activity in Salmonella Typhimurium TA100 assessed as number of revertants at 1 ug/plate in absence of Wistar rat S9 liver homogenate", "type": "toxicity, organism-based", "conditions": "salmonella enterica subsp. enterica serovar typhimurium", "summary_of_the_method": "as §1"}, "[6]": {"system": "Salmonella typhimurium", "assay": "Mutagenic activity in Salmonella Typhimurium TA100 assessed as number of revertants at 50 ug/plate in absence of Wistar rat S9 liver homogenate", "type": "toxicity, organism-based", "conditions": "salmonella enterica subsp. enterica serovar typhimurium", "summary_of_the_method": "as §1"}, "[7]": {"system": "Salmonella typhimurium", "assay": "Mutagenic activity in Salmonella Typhimurium TA102 assessed as number of revertants at 0.01 ug/plate in presence of Wistar rat S9 liver homogenate", "type": "toxicity, organism-based, Liver S9 fraction", "conditions": "salmonella enterica subsp. enterica serovar typhimurium", "summary_of_the_method": "as §1"}, "[8]": {"system": "Salmonella typhimurium", "assay": "Mutagenic activity in Salmonella Typhimurium TA98 assessed as number of revertants at 20 ug/plate in presence of Wistar rat S9 liver homogenate", "type": "toxicity, organism-based, Liver S9 fraction", "conditions": "salmonella enterica subsp. enterica serovar typhimurium", "summary_of_the_method": "(§2)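 Salmonella/microsome plate test (Ames) in strain TA98, with genetic markers and spontaneous revertant counts verified routinely. Run with and without S9 mix, the S9 being liver postmitochondrial supernatant from male Wistar rats of about 200 g. Doses ran from 0.01 to 100 µg/plate. Revertants are the mean of triplicate plates with standard error. Positive controls were 0.5 µg 4-nitroquinoline-N-oxide without S9 and 15 µg 2-aminoanthracene with S9.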"}, "[9]": {"system": "Salmonella typhimurium", "assay": "Mutagenic activity in Salmonella Typhimurium TA100 assessed as number of revertants at 0.01 ug/plate in absence of Wistar rat S9 liver homogenate", "type": "toxicity, organism-based", "conditions": "salmonella enterica subsp. enterica serovar typhimurium", "summary_of_the_method": "as §1"}, "[10]": {"system": "Salmonella typhimurium", "assay": "Mutagenic activity in Salmonella Typhimurium TA102 assessed as number of revertants at 1 ug/plate in absence of Wistar rat S9 liver homogenate", "type": "toxicity, organism-based", "conditions": "salmonella enterica subsp. enterica serovar typhimurium", "summary_of_the_method": "as §1"}, "[11]": {"system": "Salmonella typhimurium", "assay": "Mutagenic activity in Salmonella Typhimurium TA98 assessed as number of revertants at 0.01 ug/plate in absence of Wistar rat S9 liver homogenate", "type": "toxicity, organism-based", "conditions": "salmonella enterica subsp. enterica serovar typhimurium", "summary_of_the_method": "as §1"}, "[12]": {"system": "Salmonella typhimurium", "assay": "Mutagenic activity in Salmonella Typhimurium TA102 assessed as number of revertants at 10 ug/plate in absence of Wistar rat S9 liver homogenate", "type": "toxicity, organism-based", "conditions": "salmonella enterica subsp. enterica serovar typhimurium", "summary_of_the_method": "as §1"}, "[13]": {"system": "Leptinotarsa decemlineata", "assay": "Insecticidal activity against Leptinotarsa decemlineata assessed as mortality at 5 ug by hemolymph injection after 72 hrs", "type": "functional", "summary_of_the_method": "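Adult L. decemlineata (20 beetles) were injected with 5 µg in DMSO through the metepimeron suture of the thorax. Beetles were kept on potato leaves. Symptoms and mortality were recorded up to 3 days, analysed by contingency tables and Abbott-corrected.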"}, "[14]": {"system": "Salmonella typhimurium", "assay": "Mutagenic activity in Salmonella Typhimurium TA98 assessed as number of revertants at 20 ug/plate in absence of Wistar rat S9 liver homogenate", "type": "toxicity, organism-based", "conditions": "salmonella enterica subsp. enterica serovar typhimurium", "summary_of_the_method": "as §2"}, "[15]": {"system": "Salmonella typhimurium", "assay": "Mutagenic activity in Salmonella Typhimurium TA100 assessed as number of revertants at 1 ug/plate in presence of Wistar rat S9 liver homogenate", "type": "toxicity, organism-based, Liver S9 fraction", "conditions": "salmonella enterica subsp. enterica serovar typhimurium", "summary_of_the_method": "as §1"}, "[16]": {"system": "Salmonella typhimurium", "assay": "Mutagenic activity in Salmonella Typhimurium TA98 assessed as number of revertants at 1 ug/plate in presence of Wistar rat S9 liver homogenate", "type": "toxicity, organism-based, Liver S9 fraction", "conditions": "salmonella enterica subsp. enterica serovar typhimurium", "summary_of_the_method": "as §1"}, "[17]": {"system": "Salmonella typhimurium", "assay": "Mutagenic activity in Salmonella Typhimurium TA100 assessed as number of revertants at 0.1 ug/plate in presence of Wistar rat S9 liver homogenate", "type": "toxicity, organism-based, Liver S9 fraction", "conditions": "salmonella enterica subsp. enterica serovar typhimurium", "summary_of_the_method": "as §1"}, "[18]": {"system": "Salmonella typhimurium", "assay": "Mutagenic activity in Salmonella Typhimurium TA102 assessed as number of revertants at 0.01 ug/plate in absence of Wistar rat S9 liver homogenate", "type": "toxicity, organism-based", "conditions": "salmonella enterica subsp. enterica serovar typhimurium", "summary_of_the_method": "as §1"}, "[19]": {"system": "Salmonella typhimurium", "assay": "Mutagenic activity in Salmonella Typhimurium TA98 assessed as number of revertants at 100 ug/plate in absence of Wistar rat S9 liver homogenate", "type": "toxicity, organism-based", "conditions": "salmonella enterica subsp. enterica serovar typhimurium", "summary_of_the_method": "as §2"}, "[20]": {"system": "Salmonella typhimurium", "assay": "Mutagenic activity in Salmonella Typhimurium TA100 assessed as number of revertants at 0.1 ug/plate in absence of Wistar rat S9 liver homogenate", "type": "toxicity, organism-based", "conditions": "salmonella enterica subsp. enterica serovar typhimurium", "summary_of_the_method": "as §1"}, "[21]": {"system": "Salmonella typhimurium", "assay": "Mutagenic activity in Salmonella Typhimurium TA100 assessed as number of revertants at 20 ug/plate in presence of Wistar rat S9 liver homogenate", "type": "toxicity, organism-based, Liver S9 fraction", "conditions": "salmonella enterica subsp. enterica serovar typhimurium", "summary_of_the_method": "as §1"}, "[22]": {"system": "Myzus persicae", "assay": "Insecticidal activity against Myzus persicae assessed as increase in mortality at 100 ug/cm2 observed daily for 4 days", "type": "functional, organism-based", "summary_of_the_method": "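No-choice test: 20 boxes, each with five same-age apterous adult M. persicae (100 insects). Nymphs produced in the first 48 h were separated from adults and kept in similarly treated boxes. Both were observed daily for 4 days for mortality. Analysed by contingency tables and LSD test.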"}, "[23]": {"system": "Salmonella typhimurium", "assay": "Mutagenic activity in Salmonella Typhimurium TA98 assessed as number of revertants at 0.1 ug/plate in presence of Wistar rat S9 liver homogenate", "type": "toxicity, organism-based, Liver S9 fraction", "conditions": "salmonella enterica subsp. enterica serovar typhimurium", "summary_of_the_method": "as §1"}, "[24]": {"system": "Myzus persicae", "assay": "Antifeedant effect against Myzus persicae assessed as inhibition index at 100 ug/cm2 relative to control", "type": "functional", "design": "scale not given: the % may be the effect or the level left", "summary_of_the_method": "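Choice settling test on apterous adult M. persicae: 20 boxes of 10 aphids per treatment. Settling inhibition %SI = [1 − (%aphids on treated/%aphids on control surface)] × 100.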"}},
  "data": [
    {"smiles": "CCCCCC[C@H](O)CCC[C@H](O)[C@H]1CC[C@H]([C@H]2CC[C@H]([C@H](O)CCCCCCCCCCCCC3=C[C@H](C)OC3=O)O2)O1", "note": "[SQUAMOCIN]", "values": [
      {"measurement": "Activity", "setting": "[1]", "result": 3.36, "unit": "mg"},
      {"measurement": "Activity", "setting": "[2]", "result": 99},
      {"measurement": "Activity", "setting": "[3]", "result": 41},
      {"measurement": "Activity", "setting": "[4]", "result": 243},
      {"measurement": "Activity", "setting": "[5]", "result": 114},
      {"measurement": "Activity", "setting": "[6]", "result": 39},
      {"measurement": "Activity", "setting": "[7]", "result": 414},
      {"measurement": "Activity", "setting": "[8]", "result": 43},
      {"measurement": "Activity", "setting": "[9]", "result": 154},
      {"measurement": "Activity", "setting": "[10]", "result": 182},
      {"measurement": "Activity", "setting": "[11]", "result": 27},
      {"measurement": "Activity", "setting": "[12]", "result": 108},
      {"measurement": "Activity", "setting": "[13]", "result": 92.18, "unit": "%"},
      {"measurement": "Activity", "setting": "[14]", "result": 13},
      {"measurement": "Activity", "setting": "[15]", "result": 138},
      {"measurement": "Activity", "setting": "[16]", "result": 39},
      {"measurement": "Activity", "setting": "[17]", "result": 137},
      {"measurement": "Activity", "setting": "[18]", "result": 259},
      {"measurement": "Activity", "setting": "[19]", "result": 6},
      {"measurement": "Activity", "setting": "[20]", "result": 140},
      {"measurement": "Activity", "setting": "[21]", "result": 135},
      {"measurement": "Activity", "setting": "[22]", "result": "Non-toxic"},
      {"measurement": "Activity", "setting": "[23]", "result": 39},
      {"measurement": "Activity", "setting": "[24]", "result": "<40", "unit": "%"}
    ]}
  ]
}
